SENP1 FRET inh: inhibitors of human SENP1 SUMO protease catalytic domain. Q9P0U3. recombinant SENP1 catalytic domain, CyPet-SUMO1-YPet FRET cleavage. inhibition, % at 10 µM. 360,000 tested, 0.21% active;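 active = inhibition at least 30% at 10 µM, raw YFP signal under a set limit, fluorescence ratio 0.5 to 1.5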;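 note: 0% = enzyme with DMSO and 100% = no enzyme wells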
Target sequence (Q9P0U3 419-644 limits assumed): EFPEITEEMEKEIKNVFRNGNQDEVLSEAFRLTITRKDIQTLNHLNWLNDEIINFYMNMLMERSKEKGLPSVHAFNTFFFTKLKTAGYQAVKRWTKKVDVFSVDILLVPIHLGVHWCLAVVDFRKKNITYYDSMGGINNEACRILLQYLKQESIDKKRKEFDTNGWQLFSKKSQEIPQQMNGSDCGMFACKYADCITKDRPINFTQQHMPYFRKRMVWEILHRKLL
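Assay system – human recombinant His6-tagged SENP1 catalytic domain enzyme · Input – SENP1 enzyme, 20 pM final · Buffer or medium – Tris pH 8 buffer plus EDTA, NaCl, BME, BSA, NP40, catalase · Schedule – 50 min reaction at room temperature · Technique – FRET read of cyan and yellow fluorescence · Control set – no-enzyme wells low, DMSO-plus-enzyme wells high control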
SENP8 block-1: SENP8 (human) protease inhibition. AID 602440. recombinant SENP8, Nedd8 substrate fluorescence. inhibition, % at 20 µM. Q96LD8. 360,000 tested, 0.64% active; in the data active = inhibition mostly above about 40%, no sharp cut-off; inactive = mostly below about 27%
SENP7 block: blocks the human protease SENP7; Q9BQF6; recombinant SENP7, Z-RLRGG-aminoluciferin luminescence, 40 min; inhibition, % at 5 µM; 330,000 tested, 1.5% active; AID 434973;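 active = inhibition above about 50% at the single test dose, limit read from the data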;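 note: plate controls were DMSO with enzyme for no effect and no enzyme buffer wells for full effect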
Target sequence (Q9BQF6 706-1050 limits assumed): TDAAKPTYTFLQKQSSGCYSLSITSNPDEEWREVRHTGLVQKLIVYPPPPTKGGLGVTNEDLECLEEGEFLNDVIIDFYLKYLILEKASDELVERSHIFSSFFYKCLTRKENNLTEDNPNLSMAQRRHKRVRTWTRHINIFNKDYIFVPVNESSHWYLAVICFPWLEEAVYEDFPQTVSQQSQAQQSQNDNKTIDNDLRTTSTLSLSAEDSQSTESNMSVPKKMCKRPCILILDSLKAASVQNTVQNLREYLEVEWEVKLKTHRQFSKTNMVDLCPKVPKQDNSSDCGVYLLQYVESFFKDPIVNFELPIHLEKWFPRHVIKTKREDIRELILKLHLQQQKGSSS
SENP6 inh: inhibitors of human SENP6 protease | inhibition, % at 10 µM | AID 2599 | 330,000 tested, 1.8% active | Q9GZR1 | Recombinant SENP6 catalytic domain, aminoluciferin luminescence;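 active = inhibition above about 50% at the single tested dose, limit read from the data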;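 note: plate controls were DMSO wells with enzyme for no effect and DMSO wells lacking enzyme for full effect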
SENP8 block-2: blocks the human protease SENP8. purified SENP8, Z-RLRGG-aminoluciferin cleavage, luminescence. inhibition, % at 10 µM. 330,000 tested, 1.2% active. AID 2540; in the data active = inhibition above about 50%
SENP8 conf: human SENP8 inhibition, confirmed; Recombinant SENP8, Z-RLRGG-aminoluciferin luminescence, 60 min; 6,200 tested, 40% active; shares compounds with SENP7 block; inhibition, % at 12.5 µM;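 active = mean inhibition across replicates above about 50%, limit read from the data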
SENP6 conf: confirmation of human SENP6 protease inhibitors; shares compounds with SENP7 block; recombinant SENP6, Z-RLRGG-aminoluciferin luminescence; inhibition, % at 12.5 µM; 6,200 tested, 58% active
SENP7 confirm: human SENP7 inhibition, confirmed | shares compounds with SENP7 block | recombinant SENP7, Z-RLRGG-aminoluciferin luminescence, 40 min | inhibition, % at 12.5 µM | 6,200 tested, 69% active | AID 488917
Casp3 SENP sel: caspase-3 inhibition (SENP selectivity assay) | shares compounds with SENP7 block | purified caspase-3, Z-DEVD-aminoluciferin luminescence, 60 min | inhibition, % at 12.5 µM | 6,200 tested, 60% active;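 active = mean inhibition above about 50%, limit read from the data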;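 note: plate controls were enzyme with DMSO for no effect and wells without caspase-3 for full effect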
Luc interf: luminescence interference (SENP counter-screen) | shares compounds with SENP7 block | Pre-incubated SENP8/Z-RLRGG-aminoluciferin, luciferase luminescence interference | inhibition, % at 12.5 µM | 6,200 tested, 39% active | AID 488919;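 active = mean inhibition above about 50% when retested at one dose, limit read from the data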;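 note: plate controls were DMSO wells with completed reaction for no effect and substrate without enzyme for full effect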
Active calls of the source: *; i = inactive; / = no result given. In the library only some 2.5% were active in any assay of this set; here they are far more common.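 Rule for the calls, unless noted: active = mean inhibition above about 50% in the one-dose retest (limit read from the data); inactive = the rest.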

SMILES	SENP1 FRET inh	SENP8 block-1	SENP7 block	SENP6 inh	SENP8 block-2	SENP8 conf	SENP6 conf	SENP7 confirm	Casp3 SENP sel	Luc interf
COc1cc(/C=C(\C#N)c2nc3ccccc3o2)ccc1O	-46	-53	80*	95*	90*	94*	94*	99*	86*	41
CCNC(=S)NNC(=O)c1cc(-c2ccccc2C)nc2ccccc12	-3	-152	1	-3	5	/	/	/	/	/
O=c1oc2cc(O)ccc2c2oc3cc(O)ccc3c12	-161	-376	7	74*	69*	45	50	89*	63*	12
CCc1ccc(-c2csc(NC(=O)C3=COCCO3)n2)cc1	-1	-8	30	60*	36	37	32	73*	16	7
COc1ccc2cc(-c3csc(-c4cccnc4)n3)ccc2c1	-4	-134	67*	5	-13	17	12	15	10	0
CC(C)C[C@H](NC(=O)N1CCn2c1nc1ccccc12)C(=O)N[C@H](Cc1ccccc1)C(=O)O	-2	38	-2	-3	7	/	/	/	/	/
O=c1cc(NCCCO)c2ccccc2o1	1	10	4	-7	-2	/	/	/	/	/
CN(C)CCOC(=O)CCCCCCCCC(=O)OCCN(C)C	1	10	2	-7	-5	/	/	/	/	/
O=c1c2ccc(F)cc2sn1-c1ccccc1	1	10	/	/	/	/	/	/	/	/
CSc1cccc(NC(=O)Nc2ccccc2)c1	1	25	30	47	24	/	/	/	/	/
Cc1ccc(NC(=O)CSCC(=O)OC(C)C(=O)Nc2ccccc2C)cc1 (stereo not given)	0	7	-1	-3	14	/	/	/	/	/
O=C(O)c1cccc(C(=O)Cc2ccccc2)c1	0	29	43	75*	56*	63*	60*	88*	92*	74*
COc1ccc(Cl)cc1Nc1nnc(-c2ccncc2)s1	-5	-292	95*	76*	51*	-14	9	-4	1	-6
O=C(NCCO)c1cccc(-c2cnc3cccnn23)c1	-18	i	/	/	/	/	/	/	/	/
Nn1c(-c2cccs2)nc2sc3c(c2c1=O)CCCC3	-10	-409	59*	90*	71*	31	70*	90*	60*	27
O=[N+]([O-])c1ccccc1Nc1cccnc1	2	25	-10	-6	-11	/	/	/	/	/
O=C(O)c1ccc(C=NN2CCCCCC2)cc1	-1	14	/	/	/	/	/	/	/	/
CN(CC(=O)Nc1ccccc1Cl)C(=O)COC(=O)c1ccccc1[N+](=O)[O-]	2	3	101*	1	-6	0	4	7	4	-2
C/C=C/c1cccc(-c2nc(C(=O)NC3CCC3)cc3c2[C@@H](CCO)N(S(=O)C(C)(C)C)C3)c1 (stereo not given in full)	-29	-48	/	/	/	/	/	/	/	/
c1ccc(Nc2nc(-c3cccnc3)cs2)nc1	3	4	81*	88*	55*	17	35	88*	79*	16
CSc1ccccc1-c1nnc(-c2ccccc2)o1	-2	-212	83*	84*	74*	66*	81*	96*	78*	62*
Cc1cc(C(=O)Nc2ccc3c(c2)OCCO3)co1	0	13	2	34	15	/	/	/	/	/
Cc1nnsc1C(=O)Nc1ccc(Cl)cc1	1	7	11	12	-11	/	/	/	/	/
Brc1ccc(-n2cnc(-c3ccccc3)c2)cc1	-2	8	79*	71*	69*	61*	62*	92*	59*	18
CCCCc1cc(=O)oc2cc(OC(C)C(=O)NCCN3CCOCC3)c(Cl)cc12 (stereo not given)	1	-133	-15	-15	-12	/	/	/	/	/
SMILES	SENP1 FRET inh	SENP8 block-1	SENP7 block	SENP6 inh	SENP8 block-2	SENP8 conf	SENP6 conf	SENP7 confirm	Casp3 SENP sel	Luc interf
Cc1nn(-c2ccccc2)c(Cl)c1/C=C1\SC(=S)NC1=O	8	19	41	2	1	/	/	/	/	/
CCc1nc2c(OCc3cccc(Cl)c3)cccn2c1N(C)C(=O)c1ccco1	1	9	/	/	/	/	/	/	/	/
CCC(=O)c1cc(Br)ccc1OCC(=O)N1CCN(S(=O)(=O)c2ccccc2)CC1	0	-3	/	/	/	/	/	/	/	/
Cc1ccc(C(=O)Nc2nc(C)c(C(=O)Nc3ccc4c(c3)CCC4)s2)cc1	-26	-115	42	66*	17	38	32	65*	49	6
CSc1nc(O)c(N=Nc2ccc(F)cc2F)c(=O)[nH]1	4	16	87*	91*	81*	83*	86*	96*	93*	53*
O=C(NCCCN1CCCC1=O)C(=O)NCC1OCCCN1S(=O)(=O)c1ccccc1 (stereo not given)	2	7	/	/	/	/	/	/	/	/
COc1ccc(OC(=O)N(C)C[C@@H]2OCc3cn(nn3)CCCC(=O)N([C@@H](C)CO)C[C@H]2C)cc1	-2	10	/	/	/	/	/	/	/	/
O=C(CSCc1cc(=O)n2ccsc2n1)Nc1ccc(F)cc1	-1	0	8	-9	6	/	/	/	/	/
CN1C(C(=O)c2ccccc2)=C(N)c2ccccc2S1(=O)=O	3	6	-1	-12	-13	/	/	/	/	/
Cc1nc(NC(=O)c2cc3ccccc3o2)sc1C	-1	-27	90*	89*	89*	71*	91*	100*	93*	33
Cc1ccc(/C=N/Nc2nc3ccccc3[nH]2)s1	-10	-100	7	56*	56*	68*	61*	84*	44	71*
Nc1ccc2nc(-c3ccccc3)cnc2c1	-39	-369	42	67*	52*	41	68*	88*	74*	71*
Cc1ccc(S(=O)(=O)N2CCN(c3ccc([N+](=O)[O-])c(Sc4nncn4C)c3)CC2)cc1	-4	28	2	0	-6	/	/	/	/	/
C=CCNC(=O)NC(=O)COC(=O)[C@H](C)NS(=O)(=O)c1c(C)c(C)cc(C)c1C	-2	27	-4	33	-2	/	/	/	/	/
CCC(CO)Oc1cc(NCc2ccc(C)cc2)c2ncn(C(C)C)c2c1 (stereo not given)	-28	24	-7	-9	-6	/	/	/	/	/
Cc1cc(C)nc(NC(=O)/C=C/c2ccc(Cl)cc2Cl)c1	-3	15	59*	76*	62*	10	18	79*	34	11
CSc1ccc(NC(=O)Nc2cccn(Cc3ccccc3F)c2=O)cc1	0	-190	49	63*	44	21	9	43	26	-2

Bioassay records from PubChem BioAssay.
